In PubChem BioAssay:
The source made the active and inactive calls.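 Rule for the calls, unless noted: active = a full or partial loss of lipid-probe fluorescence in the fish gall bladder, intestine or both, judged by eye; inactive = no fluorescence loss, or compound toxic to the fish.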

Tests used:
[1] = inhibitors of TNFa-induced NFkB p65 translocation, primary screen, imaging, HUVEC, MLSMR starter and 10KST1 sets (AID 438;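 active = inhibition above 20% together with a positive visual image hit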;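 note: compound added about 3h40 before a 20 min TNFalpha stimulation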;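 for inhibition: signal is the nuclear over cytoplasmic p65 intensity ratio per well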); conditions: HUVEC TNFa-induced p65 nuclear translocation; cell count: measured here: nuclei count (cytotoxicity indicator), at 2.08 µM; inhibition: at 2 µM, stronger effect = higher value, 0% TNFa-plus-vehicle, 100% no-TNFa wells
[2] = inhibitors of E-selectin induction by TNFa, primary screen, imaging, HUVEC, immunofluorescence, MLSMR starter and 10KST1 sets (AID 487;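 active = visually confirmed hit in the image check and inhibition above 20%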;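 for inhibition: signal is fraction of cell area covered by stained E-selectin grains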;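 for nuclei count: 100% = median nuclei count of all wells on the same plate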); conditions: HUVEC TNFalpha-induced E-selectin immunofluorescence imaging, at 2 µM; inhibition: stronger effect = higher value; nuclei count: measured here: cell number, toxicity
[3] = DUSP6 inhibitors restoring Erk phosphorylation by chemical complementation, primary imaging in DUSP6-transfected HeLa (AID 609;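 active = compounds giving at least 50% inhibition in the cell-based MKP-3 phosphatase rescue imaging test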;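 for inhibition: phospho-Erk level distribution per well compared with pooled transfected vehicle control wells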); conditions: HeLa MKP-3 transfected, phospho-Erk imaging KS statistic, at 10 µM, cells stimulated with TPA for 15 min
[4] = biological target: Dual specificity protein phosphatase 6 (Homo sapiens) (UniProt Q16828); assay: as above; conditions: HeLa MKP-3 transfected, phospho-Erk imaging KS statistic; at 10 µM; stronger effect = higher value; cells stimulated with TPA for 15 min
[5] = biological target: Voltage-gated potassium channel subunit beta-2 (Rattus norvegicus) (UniProt P62483); assay: KvBeta enzyme negative modulators, primary screen, biochemical, NADPH fluorescence (AID 622;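 active = fluorescence slope higher than the sample average by over 3 SD, cut at about -0.22 in these data, passing the limit was not always enough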;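 note: slope of raw intensity against log time taken from 70 to 1610 s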); conditions: recombinant KvBeta, 4-cyanobenzaldehyde reduction, at 10 µM, stronger effect = higher value
[6] = biological target: Voltage-gated potassium channel subunit beta-2 (Rattus norvegicus) (UniProt P62483); assay: KvBeta positive modulators, primary screen, biochemical, NADPH fluorescence (AID 623;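 active = NADPH fluorescence slope more negative than the mean of all samples by about 3 SD, 99.7% confidence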;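 note: fluorescence intensity change per second fitted from 20 to 320 s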); conditions: Recombinant KvBeta, NADPH fluorescence decrease slope, 10 min; at 10 µM; stronger effect = lower value
[7] = biological target: Muscarinic acetylcholine receptor M4 (Homo sapiens) (UniProt P08173); assay: compounds altering M4/GIRK thallium flux, either direction, primary screen, M4 allosteric agonist project, cell-based, HEK293 M4/GIRK, BTC-AM (AID 625;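 active = fluorescence slope after compound addition differing from the mean of all tested samples at 99.7% confidence, mostly higher but some lower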;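 note: thallium influx through GIRK channels coupled to M4 in HEK293 cells with BTC-AM dye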); conditions: at 10 µM, actives lie on both sides
Outline: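 Material: HEK293 cells with M4 receptor and GIRK channels; Times: cells overnight at 37 °C, BTC-AM loading 1 h, reads 2 min total; Technique: kinetic BTC-AM fluorescence sampled at 1 Hz, 10 s pre-addition baseline; Read-out basis: slope over 15–24 s of trace normalized to starting intensity; Controls: carbachol positive, DMSO negative.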

[8] = inhibitors of larval lipid processing in zebrafish, primary screen, whole organism, PED6 fluorescence, gall bladder and intestine (AID 686); conditions: Zebrafish larvae PED6 lipid processing, fluorescence scoring; screened at 20 µM (by protocol);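 note: larvae 5 to 7 days old with five fish per well; signal comes from phospholipase A2 cleavage of quenched PED6 carried via bile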
Outline: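 Incubation: overnight exposure of larvae to compound plus PED6 / Test system: live zebrafish larvae aged 5-7 days, whole organism / Amount: 5 larvae per well / Read-out basis: visual per-well fluorescence inhibition score / Signal: visual fluorescence microscopy scoring of gall bladder, gut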

[9] = inhibitors of Chlamydomonas gravitaxis, primary screen, whole organism, Chlamydomonas reinhardtii, WT vs cilia-less mutant, absorbance, 96-well (AID 463189;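 active = inhibition at or above 50% relative to wild type and mutant plate controls; inactive = inhibition below 50%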;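 note: 0% = wild type cc124 cells in DMSO and 100% = ciliumless bld1 mutant cells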); conditions: OD600 absorbance, 2 days, at 10 µM, stronger effect = higher value
[10] = measured here: cell density z-score
[11] = measured here: nuclear c-Myc green intensity z-score
[12] = measured here: nuclear pErk red intensity z-score, stronger effect = higher value

Voltage-gated potassium channel subunit beta-2 (Rattus norvegicus), sequence (P62483 whole entry, looked up): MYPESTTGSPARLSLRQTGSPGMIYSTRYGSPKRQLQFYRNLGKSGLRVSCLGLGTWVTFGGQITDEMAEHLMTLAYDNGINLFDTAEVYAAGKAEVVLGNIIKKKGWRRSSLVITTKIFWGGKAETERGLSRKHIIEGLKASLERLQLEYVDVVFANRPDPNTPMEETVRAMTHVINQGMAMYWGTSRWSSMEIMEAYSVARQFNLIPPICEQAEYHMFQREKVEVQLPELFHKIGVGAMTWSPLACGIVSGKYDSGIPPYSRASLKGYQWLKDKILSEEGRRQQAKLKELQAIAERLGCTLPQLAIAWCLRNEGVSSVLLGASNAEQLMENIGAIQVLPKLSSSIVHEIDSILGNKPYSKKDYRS
Dual specificity protein phosphatase 6 (Homo sapiens), sequence (Q16828 whole entry, looked up): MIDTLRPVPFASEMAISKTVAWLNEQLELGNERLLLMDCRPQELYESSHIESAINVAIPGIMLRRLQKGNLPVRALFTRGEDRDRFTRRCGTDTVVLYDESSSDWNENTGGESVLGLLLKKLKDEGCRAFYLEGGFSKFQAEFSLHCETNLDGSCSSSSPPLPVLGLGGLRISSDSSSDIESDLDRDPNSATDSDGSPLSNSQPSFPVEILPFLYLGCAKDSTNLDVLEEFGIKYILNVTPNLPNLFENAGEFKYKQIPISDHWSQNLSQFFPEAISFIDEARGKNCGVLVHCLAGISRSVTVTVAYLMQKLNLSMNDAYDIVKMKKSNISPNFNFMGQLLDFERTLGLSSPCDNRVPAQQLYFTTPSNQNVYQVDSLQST
Muscarinic acetylcholine receptor M4 (Homo sapiens), sequence (P08173 whole entry, looked up): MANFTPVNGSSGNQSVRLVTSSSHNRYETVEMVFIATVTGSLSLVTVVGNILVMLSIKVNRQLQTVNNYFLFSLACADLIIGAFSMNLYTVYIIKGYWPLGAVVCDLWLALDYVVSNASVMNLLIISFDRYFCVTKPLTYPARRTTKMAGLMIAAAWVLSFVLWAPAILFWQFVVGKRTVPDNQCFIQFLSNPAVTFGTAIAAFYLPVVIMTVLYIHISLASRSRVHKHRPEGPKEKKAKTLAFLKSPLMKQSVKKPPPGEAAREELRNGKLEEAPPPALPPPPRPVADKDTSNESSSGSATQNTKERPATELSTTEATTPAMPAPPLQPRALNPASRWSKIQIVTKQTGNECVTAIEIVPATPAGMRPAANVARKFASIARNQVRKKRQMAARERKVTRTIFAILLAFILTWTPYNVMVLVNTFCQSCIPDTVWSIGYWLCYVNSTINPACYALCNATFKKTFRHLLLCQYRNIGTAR

Row | SMILES | cell count [1] | inhibition [1] | inhibition [2] | nuclei count [2] [%] | z-score [3, 10] | z-score [3, 11] | z-score [3, 12] | inhibition [4] | fluorescence slope [5] | NADPH fluorescence slope [6] | fluorescence slope [7] | outcome [8] | inhibition [9]
1 | COc1ccc(CN(C#N)c2nc(SC)nc(N(C)C)n2)cc1 | 720 | -0.6% (inactive) | -41.4% (inactive) | 137 | 0.386 | 1.03 | 0.357 | -3.95% (inactive) | -0.451 (inactive) | -4.7e-05 (inactive) | 0.00509 (inactive) | inactive | -6.51% (inactive)
2 | CS(=O)(=O)c1ccc2nc(NC(NC(=O)c3ccco3)(C(F)(F)F)C(F)(F)F)sc2c1 | 376 | -6.2% (inactive) | 9.6% (inactive) | 162 | -0.876 | 1.31 | 0.831 | 3.42% (inactive) | -0.451 (inactive) | -8.9e-05 (inactive) | 0.00497 (inactive) | inactive | 2.54% (inactive)
3 | CC(C)COC(=O)CCNc1n[nH]c(=O)[nH]c1=O | 622 | -4.8% (inactive) | -26.4% (inactive) | 174 | 0.623 | -0.835 | -0.389 | -11.5% (inactive) | -0.505 (inactive) | -4.2e-05 (inactive) | 0.00627 (inactive) | inactive | -4.85% (inactive)
4 | C=CCOc1ccc(/C(O)=C2/C(=O)C(=O)N(CCCN3CCOCC3)C2c2ccc(OC)cc2)cc1 (configuration not stated) | 409 | -10.2% (inactive) | -115% (inactive) | 131 | 0.861 | -1.19 | 0.613 | 14% (inactive) | -0.455 (inactive) | -0.000145 (inactive) | 0.00475 (inactive) | inactive | 25.3% (inactive)
5 | COc1ccc(OC)c(C2C(C#N)=C(N)Oc3cc(C)n(Cc4ccccn4)c(=O)c32)c1 (configuration not stated) | 736 | 3.4% (inactive) | -76% (inactive) | 167 | 0.84 | 0.709 | -0.214 | 13.2% (inactive) | -0.443 (inactive) | -7.4e-05 (inactive) | 0.0059 (inactive) | inactive | 11.4% (inactive)
6 | O=c1c2ccccc2ncn1Cc1ccco1 | 682 | -8.5% (inactive) | -74.2% (inactive) | 138 | -0.419 | -1.56 | 0.938 | -15.1% (inactive) | -0.449 (inactive) | -3.2e-05 (inactive) | 0.00462 (inactive) | inactive | 14.3% (inactive)
7 | CCCCCCOc1ccc(N2C(=O)CC(N3CCN(C(=O)c4ccco4)CC3)C2=O)cc1 (configuration not stated) | 632 | 8.2% (inactive) | -105% (inactive) | 150 | 0.106 | -0.155 | -0.8 | 10.1% (inactive) | -0.487 (inactive) | -3.5e-05 (inactive) | 0.00531 (inactive) | inactive | 5.01% (inactive)
8 | Cc1ccccc1N1C(=O)C2ON(c3ccccc3)C(c3cccnc3)C2C1=O (configuration not stated) | 541 | -7% (inactive) | 20.1% (inactive) | 88.7 | 1.39 | 0.945 | -1.38 | 7.7% (inactive) | -0.502 (inactive) | -4.4e-05 (inactive) | 0.00555 (inactive) | inactive | -7.8% (inactive)
9 | CC(NC(=O)CSc1nc2c(cc1C#N)CN(C)CC2)c1ccccc1 (configuration not stated) | 739 | 5.9% (inactive) | -3.5% (inactive) | 170 | 0.748 | -0.601 | -0.682 | 6.04% (inactive) | -0.429 (inactive) | -3.9e-05 (inactive) | 0.00365 (inactive) | inactive | 11.3% (inactive)
10 | CC(C)OCCCn1c(=N)c(C(N)=S)cc2c(=O)n3ccccc3nc21 | 619 | -7.9% (inactive) | -3% (inactive) | 149 | 1.16 | -1.47 | -1.15 | 17.7% (inactive) | -0.454 (inactive) | -4.1e-05 (inactive) | 0.00453 (inactive) | inactive | 22.8% (inactive)
11 | CC(C)CSc1nc(N2CCOCC2)c2c(c1C#N)CC(C)(C)SC2 | 574 | -6% (inactive) | -69.8% (inactive) | 145 | -0.439 | -0.915 | -0.541 | -5.81% (inactive) | -0.424 (inactive) | -8.1e-05 (inactive) | 0.00667 (inactive) | inactive | 25.7% (inactive)
12 | CCOc1ccc(N=C(NC#N)SCC(=O)NC2CC2)cc1 | 613 | -1.5% (inactive) | -40.6% (inactive) | 161 | 0.193 | 0.708 | 0.295 | -2.29% (inactive) | -0.491 (inactive) | -4.8e-05 (inactive) | 0.00628 (inactive) | inactive | -3.68% (inactive)
13 | Cc1ccc(C(=O)NCC(C)(C)O)cc1 | 554 | -5.3% (inactive) | -1.3% (inactive) | 87.7 | -0.652 | -0.297 | -0.959 | -3.95% (inactive) | -0.473 (inactive) | -8.2e-05 (inactive) | 0.00553 (inactive) | inactive | -5.2% (inactive)
14 | CN1C(=O)C2(c3ccccc31)C1CCCC=C1C(C#N)=C(N)C2(C#N)C#N (configuration not stated) | 391 | -7% (inactive) | -160% (inactive) | 143 | -0.865 | 0.905 | -0.897 | 29.4% (inactive) | -0.472 (inactive) | -1.9e-05 (inactive) | 0.00434 (inactive) | inactive | 4.14% (inactive)
